Active and inactive are the calls of the source. The calls are words filed in the database; no cut-off is given here.
What follows are molecules tested on HeLa (assay: Cytotoxicity against human HeLa cells after 48 hrs by MTT assay). Settings: not given.
Format: functional, cell-based
In short: (§1)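 Cells seeded at 5000 per well, left overnight, then exposed to compound at 0–50 μM for 48 h. MTT (20 μL of 2.5 mg mL−1) added for a further 4 h at 37 °C, formazan dissolved in DMSO, absorbance read at 570 nm. Quadruplicate wells, N > 2 determinations, mean IC50 taken as the concentration reducing cell number to 50%.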

Compound	IC50 [µM]
Cc1ccc(Cn2c(/C=C3\SC(=S)N(CC(=O)O)C3=O)nc3cc(Cl)ccc32)cc1	21.4
COc1ccc2c(c1)nc(/C=C1\SC(=S)N(CC(=O)O)C1=O)n2Cc1ccc(C)cc1	1.82
O=C(O)CN1C(=O)/C(=C/c2nc3ccccc3n2CC(=O)c2ccc(F)cc2)SC1=S	14.8
O=C(O)CN1C(=O)/C(=C/c2nc3cc(Cl)ccc3n2Cc2ccccc2F)SC1=S	9.52
Cc1ccc(Cn2c(/C=C3\SC(=S)N(CC(=O)O)C3=O)nc3cc(F)ccc32)cc1	2.38
O=C(O)CN1C(=O)/C(=C/c2nc3ccc(Cl)cc3n2Cc2ccccc2F)SC1=S	7.62
O=C(O)CN1C(=O)/C(=C/c2nc3ccccc3n2Cc2ccc(F)c(F)c2)SC1=S	16

These molecules were tested on HL-60 (assay: Cytotoxicity against human HL60 cells after 48 hrs by MTT assay). Settings: HL-60, 48 h.
Format: functional, cell-based
In short: as §1

Compound	IC50 [µM]
Cc1ccc(Cn2c(/C=C3\SC(=S)N(CC(=O)O)C3=O)nc3cc(Cl)ccc32)cc1	2.72
COc1ccc2c(c1)nc(/C=C1\SC(=S)N(CC(=O)O)C1=O)n2Cc1ccc(C)cc1	0.77
O=C(O)CN1C(=O)/C(=C/c2nc3ccccc3n2CC(=O)c2ccc(F)cc2)SC1=S	3.96
O=C(O)CN1C(=O)/C(=C/c2nc3cc(Cl)ccc3n2Cc2ccccc2F)SC1=S	0.87
Cc1ccc(Cn2c(/C=C3\SC(=S)N(CC(=O)O)C3=O)nc3cc(F)ccc32)cc1	1.17
O=C(O)CN1C(=O)/C(=C/c2nc3ccc(Cl)cc3n2Cc2ccccc2F)SC1=S	5.23
O=C(O)CN1C(=O)/C(=C/c2nc3ccccc3n2Cc2ccc(F)c(F)c2)SC1=S	2.74

Each molecule was assayed on MDA-MB-231 (assay: Cytotoxicity against human MDA-MB-231 cells after 48 hrs by MTT assay). Settings: MDA-MB-231, 48 h.
Format: functional, cell-based
In short: as §1

Compound	IC50 [µM]
Cc1ccc(Cn2c(/C=C3\SC(=S)N(CC(=O)O)C3=O)nc3cc(Cl)ccc32)cc1	13.7
COc1ccc2c(c1)nc(/C=C1\SC(=S)N(CC(=O)O)C1=O)n2Cc1ccc(C)cc1	1.22
O=C(O)CN1C(=O)/C(=C/c2nc3ccccc3n2CC(=O)c2ccc(F)cc2)SC1=S	6.31
O=C(O)CN1C(=O)/C(=C/c2nc3cc(Cl)ccc3n2Cc2ccccc2F)SC1=S	1.67
Cc1ccc(Cn2c(/C=C3\SC(=S)N(CC(=O)O)C3=O)nc3cc(F)ccc32)cc1	6.55
O=C(O)CN1C(=O)/C(=C/c2nc3ccc(Cl)cc3n2Cc2ccccc2F)SC1=S	9.57
O=C(O)CN1C(=O)/C(=C/c2nc3ccccc3n2Cc2ccc(F)c(F)c2)SC1=S	3.76

Each molecule was assayed on Raji (assay: Cytotoxicity against human Raji cells after 48 hrs by MTT assay). Settings: not given.
Format: functional, cell-based
In short: as §1

Compound	IC50 [µM]
Cc1ccc(Cn2c(/C=C3\SC(=S)N(CC(=O)O)C3=O)nc3cc(Cl)ccc32)cc1	20.9
COc1ccc2c(c1)nc(/C=C1\SC(=S)N(CC(=O)O)C1=O)n2Cc1ccc(C)cc1	1.79
O=C(O)CN1C(=O)/C(=C/c2nc3ccccc3n2CC(=O)c2ccc(F)cc2)SC1=S	8.24
O=C(O)CN1C(=O)/C(=C/c2nc3cc(Cl)ccc3n2Cc2ccccc2F)SC1=S	2.78
Cc1ccc(Cn2c(/C=C3\SC(=S)N(CC(=O)O)C3=O)nc3cc(F)ccc32)cc1	3.28
O=C(O)CN1C(=O)/C(=C/c2nc3ccc(Cl)cc3n2Cc2ccccc2F)SC1=S	8.87
O=C(O)CN1C(=O)/C(=C/c2nc3ccccc3n2Cc2ccc(F)c(F)c2)SC1=S	7.25

These molecules were tested on PC-3 (assay: Cytotoxicity against human PC3 cells after 48 hrs by MTT assay). Settings: PC-3, 48 h.
Format: functional, cell-based
In short: as §1

Compound	IC50 [µM]
Cc1ccc(Cn2c(/C=C3\SC(=S)N(CC(=O)O)C3=O)nc3cc(Cl)ccc32)cc1	26.7
COc1ccc2c(c1)nc(/C=C1\SC(=S)N(CC(=O)O)C1=O)n2Cc1ccc(C)cc1	3.64
O=C(O)CN1C(=O)/C(=C/c2nc3ccccc3n2CC(=O)c2ccc(F)cc2)SC1=S	9.87
O=C(O)CN1C(=O)/C(=C/c2nc3cc(Cl)ccc3n2Cc2ccccc2F)SC1=S	3.48
Cc1ccc(Cn2c(/C=C3\SC(=S)N(CC(=O)O)C3=O)nc3cc(F)ccc32)cc1	10.2
O=C(O)CN1C(=O)/C(=C/c2nc3ccc(Cl)cc3n2Cc2ccccc2F)SC1=S	17.3
O=C(O)CN1C(=O)/C(=C/c2nc3ccccc3n2Cc2ccc(F)c(F)c2)SC1=S	5.97

What follows are molecules tested on A549 (assay: Cytotoxicity against human A549 cells after 48 hrs by MTT assay). Settings: A549, 48 h.
Format: functional, cell-based
In short: as §1

Compound	IC50 [µM]
Cc1ccc(Cn2c(/C=C3\SC(=S)N(CC(=O)O)C3=O)nc3cc(Cl)ccc32)cc1	38.6
COc1ccc2c(c1)nc(/C=C1\SC(=S)N(CC(=O)O)C1=O)n2Cc1ccc(C)cc1	5.68
O=C(O)CN1C(=O)/C(=C/c2nc3ccccc3n2CC(=O)c2ccc(F)cc2)SC1=S	12.8
O=C(O)CN1C(=O)/C(=C/c2nc3cc(Cl)ccc3n2Cc2ccccc2F)SC1=S	5.64
Cc1ccc(Cn2c(/C=C3\SC(=S)N(CC(=O)O)C3=O)nc3cc(F)ccc32)cc1	13.8
O=C(O)CN1C(=O)/C(=C/c2nc3ccc(Cl)cc3n2Cc2ccccc2F)SC1=S	26.9
O=C(O)CN1C(=O)/C(=C/c2nc3ccccc3n2Cc2ccc(F)c(F)c2)SC1=S	13.4

Organism: Homo sapiens
Test: Inhibition of human topoisomerase 2-mediated pBR322 DNA relaxation at 20 uM after 30 mins by agarose gel electrophoresis
Settings: not given

Compound	inhibition
COc1ccc2c(c1)nc(/C=C1\SC(=S)N(CC(=O)O)C1=O)n2Cc1ccc(C)cc1	Active
O=C(O)CN1C(=O)/C(=C/c2nc3ccccc3n2CC(=O)c2ccc(F)cc2)SC1=S	Active
Cc1ccc(Cn2c(/C=C3\SC(=S)N(CC(=O)O)C3=O)nc3cc(F)ccc32)cc1	Active

Further lines, results first:

inhibition	Compound
Active	Cc1ccc(Cn2c(/C=C3\SC(=S)N(CC(=O)O)C3=O)nc3cc(Cl)ccc32)cc1
Active	O=C(O)CN1C(=O)/C(=C/c2nc3cc(Cl)ccc3n2Cc2ccccc2F)SC1=S
Active	O=C(O)CN1C(=O)/C(=C/c2nc3ccc(Cl)cc3n2Cc2ccccc2F)SC1=S
Active	O=C(O)CN1C(=O)/C(=C/c2nc3ccccc3n2Cc2ccc(F)c(F)c2)SC1=S

Organism: Homo sapiens
Test: Inhibition of human topoisomerase 2-mediated pBR322 DNA relaxation at 10 uM after 30 mins by agarose gel electrophoresis
Settings: not given

Compound	inhibition
COc1ccc2c(c1)nc(/C=C1\SC(=S)N(CC(=O)O)C1=O)n2Cc1ccc(C)cc1	Active
O=C(O)CN1C(=O)/C(=C/c2nc3ccccc3n2CC(=O)c2ccc(F)cc2)SC1=S	Active
Cc1ccc(Cn2c(/C=C3\SC(=S)N(CC(=O)O)C3=O)nc3cc(F)ccc32)cc1	Active

Other lines, results leading:

inhibition	Compound
Active	Cc1ccc(Cn2c(/C=C3\SC(=S)N(CC(=O)O)C3=O)nc3cc(Cl)ccc32)cc1
Active	O=C(O)CN1C(=O)/C(=C/c2nc3cc(Cl)ccc3n2Cc2ccccc2F)SC1=S
Active	O=C(O)CN1C(=O)/C(=C/c2nc3ccc(Cl)cc3n2Cc2ccccc2F)SC1=S
Active	O=C(O)CN1C(=O)/C(=C/c2nc3ccccc3n2Cc2ccc(F)c(F)c2)SC1=S

Organism: Homo sapiens
Test: Inhibition of human topoisomerase 2-mediated pBR322 DNA relaxation at 50 uM after 30 mins by agarose gel electrophoresis
Settings: not given
In short: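 Relaxation of 200 ng supercoiled pBR322 by 1 U Topo II (TopoGEN) in 20 μL buffer: 50 mM Tris-HCl pH 8.0, 150 mM NaCl, 10 mM MgCl2, 2 mM ATP, 0.5 mM DTT, 30 μg/mL BSA. Incubated 30 min at 37 °C, stopped with sarcosyl/glycerol dye. Products run on 1% agarose in TAE (1.5 h, 75 V), Ged Red stained, UV imaged; etoposide positive control.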

Compound	inhibition
COc1ccc2c(c1)nc(/C=C1\SC(=S)N(CC(=O)O)C1=O)n2Cc1ccc(C)cc1	Active
Cc1ccc(Cn2c(/C=C3\SC(=S)N(CC(=O)O)C3=O)nc3cc(F)ccc32)cc1	Active

The remaining lines, values ahead:

inhibition	Compound
Active	Cc1ccc(Cn2c(/C=C3\SC(=S)N(CC(=O)O)C3=O)nc3cc(Cl)ccc32)cc1
Active	O=C(O)CN1C(=O)/C(=C/c2nc3cc(Cl)ccc3n2Cc2ccccc2F)SC1=S
Active	O=C(O)CN1C(=O)/C(=C/c2nc3ccc(Cl)cc3n2Cc2ccccc2F)SC1=S
Active	O=C(O)CN1C(=O)/C(=C/c2nc3ccccc3n2Cc2ccc(F)c(F)c2)SC1=S

These molecules were tested against T1, DNA topoisomerase 1 (Homo sapiens) (UniProt P11387) (assay: Inhibition of topoisomerase 1 (unknown origin)-mediated pBR322 DNA relaxation at 50 uM after 30 mins by agarose gel electrophoresis). Settings: not given.
T1 sequence (whole entry): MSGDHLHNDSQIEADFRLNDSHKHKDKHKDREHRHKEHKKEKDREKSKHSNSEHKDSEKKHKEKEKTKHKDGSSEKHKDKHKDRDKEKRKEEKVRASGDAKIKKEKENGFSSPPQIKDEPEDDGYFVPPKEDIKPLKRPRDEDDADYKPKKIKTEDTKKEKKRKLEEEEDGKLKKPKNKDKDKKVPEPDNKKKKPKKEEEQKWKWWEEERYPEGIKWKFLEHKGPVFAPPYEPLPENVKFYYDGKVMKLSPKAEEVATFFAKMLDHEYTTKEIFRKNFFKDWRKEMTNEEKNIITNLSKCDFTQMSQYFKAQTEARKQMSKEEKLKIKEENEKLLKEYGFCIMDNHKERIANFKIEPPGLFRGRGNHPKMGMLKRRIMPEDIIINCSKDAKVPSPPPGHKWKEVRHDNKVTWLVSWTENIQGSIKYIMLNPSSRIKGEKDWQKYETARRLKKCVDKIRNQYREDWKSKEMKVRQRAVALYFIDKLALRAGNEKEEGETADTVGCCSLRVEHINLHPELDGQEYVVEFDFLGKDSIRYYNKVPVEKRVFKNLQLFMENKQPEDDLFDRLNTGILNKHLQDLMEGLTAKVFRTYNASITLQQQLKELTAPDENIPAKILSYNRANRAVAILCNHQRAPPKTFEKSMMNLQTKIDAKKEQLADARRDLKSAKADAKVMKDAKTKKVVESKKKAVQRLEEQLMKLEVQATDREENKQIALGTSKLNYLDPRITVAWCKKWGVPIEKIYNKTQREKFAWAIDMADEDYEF
In short: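 Topo I relaxation of pBR322 with compound at 30 min, 37 °C, camptothecin positive control. Stopped with SDS/bromophenol blue/glycerol dye, run on 1% agarose in TAE for 1.5 h, Ged Red stained, UV visualized.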

Compound	inhibition
COc1ccc2c(c1)nc(/C=C1\SC(=S)N(CC(=O)O)C1=O)n2Cc1ccc(C)cc1	inactive
O=C(O)CN1C(=O)/C(=C/c2nc3ccccc3n2CC(=O)c2ccc(F)cc2)SC1=S	inactive
Cc1ccc(Cn2c(/C=C3\SC(=S)N(CC(=O)O)C3=O)nc3cc(F)ccc32)cc1	inactive

Continued, values first:

inhibition	Compound
inactive	Cc1ccc(Cn2c(/C=C3\SC(=S)N(CC(=O)O)C3=O)nc3cc(Cl)ccc32)cc1
inactive	O=C(O)CN1C(=O)/C(=C/c2nc3cc(Cl)ccc3n2Cc2ccccc2F)SC1=S
inactive	O=C(O)CN1C(=O)/C(=C/c2nc3ccc(Cl)cc3n2Cc2ccccc2F)SC1=S
inactive	O=C(O)CN1C(=O)/C(=C/c2nc3ccccc3n2Cc2ccc(F)c(F)c2)SC1=S
